Source: ChEMBL document CHEMBL3352760, “Nanomolar-Potency Small Molecule Inhibitor of STAT5 Protein” (ACS Med Chem Lett, 2014)
Activity calls are given as the source filed them. The calls are words filed in the database; no cut-off is given here.

How the values were obtained:
[1] = molecular target: T1, Signal transducer and activator of transcription 5B (Homo sapiens, UniProt P51692); experiment: Inhibition of STAT5B SH2 domain (unknown origin)-5-FAM-GpYLVLDKW interaction compound treated for 15 mins by fluorescent polarization assay
T1 sequence (P51692 whole entry): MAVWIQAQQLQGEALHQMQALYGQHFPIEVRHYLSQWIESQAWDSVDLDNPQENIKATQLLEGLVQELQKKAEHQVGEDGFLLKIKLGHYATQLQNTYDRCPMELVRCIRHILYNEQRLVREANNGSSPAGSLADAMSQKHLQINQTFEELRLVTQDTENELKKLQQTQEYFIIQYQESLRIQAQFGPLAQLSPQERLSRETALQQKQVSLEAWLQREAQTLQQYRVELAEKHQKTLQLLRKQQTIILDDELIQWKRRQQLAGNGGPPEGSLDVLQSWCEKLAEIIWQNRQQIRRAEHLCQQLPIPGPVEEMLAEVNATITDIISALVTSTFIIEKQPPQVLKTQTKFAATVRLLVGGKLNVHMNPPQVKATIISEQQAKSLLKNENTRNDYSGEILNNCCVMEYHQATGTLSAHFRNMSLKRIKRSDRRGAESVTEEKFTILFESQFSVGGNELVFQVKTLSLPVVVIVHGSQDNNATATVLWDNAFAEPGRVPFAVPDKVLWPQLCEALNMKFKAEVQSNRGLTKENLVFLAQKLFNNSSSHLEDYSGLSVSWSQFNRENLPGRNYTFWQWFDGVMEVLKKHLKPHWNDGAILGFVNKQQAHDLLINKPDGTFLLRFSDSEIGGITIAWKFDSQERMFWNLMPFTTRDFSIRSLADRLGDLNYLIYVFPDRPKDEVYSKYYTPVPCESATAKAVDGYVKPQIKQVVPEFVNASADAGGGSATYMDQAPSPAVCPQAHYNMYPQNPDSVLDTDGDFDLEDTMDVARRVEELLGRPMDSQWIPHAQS
Outline: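 Fluorescence polarization used STAT5B SH2 domain bound to the fluorescein-labelled phosphopeptide 5-FAM-GpYLVDKW, with inhibitor tested up to 100 μM. Polarization was read every 15 min over 1 h to confirm the probe stayed bound and to pick the time of maximal change. Ki values were derived from the data.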

K562 [2] = experiment: Cytotoxicity against human K562 cells assessed as reduction in cell viability after 72 hrs by CellTiter-Blue assay; format: functional, cell-based; conditions: K562, 72 h
Outline: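 K562 (Bcr-Abl) and MV-4;11 (FLT3-ITD) leukemia cells were exposed to inhibitor over 0.78–50 μM for 72 h. Viability was read by CellTiter-Blue and IC50 taken from the dose series.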

[3] = molecular target: Tyrosine-protein kinase ABL1 (Homo sapiens) (UniProt P00519); experiment: Inhibition of ABL (unknown origin)
Chain of Tyrosine-protein kinase ABL1 (Homo sapiens) (P00519 whole entry): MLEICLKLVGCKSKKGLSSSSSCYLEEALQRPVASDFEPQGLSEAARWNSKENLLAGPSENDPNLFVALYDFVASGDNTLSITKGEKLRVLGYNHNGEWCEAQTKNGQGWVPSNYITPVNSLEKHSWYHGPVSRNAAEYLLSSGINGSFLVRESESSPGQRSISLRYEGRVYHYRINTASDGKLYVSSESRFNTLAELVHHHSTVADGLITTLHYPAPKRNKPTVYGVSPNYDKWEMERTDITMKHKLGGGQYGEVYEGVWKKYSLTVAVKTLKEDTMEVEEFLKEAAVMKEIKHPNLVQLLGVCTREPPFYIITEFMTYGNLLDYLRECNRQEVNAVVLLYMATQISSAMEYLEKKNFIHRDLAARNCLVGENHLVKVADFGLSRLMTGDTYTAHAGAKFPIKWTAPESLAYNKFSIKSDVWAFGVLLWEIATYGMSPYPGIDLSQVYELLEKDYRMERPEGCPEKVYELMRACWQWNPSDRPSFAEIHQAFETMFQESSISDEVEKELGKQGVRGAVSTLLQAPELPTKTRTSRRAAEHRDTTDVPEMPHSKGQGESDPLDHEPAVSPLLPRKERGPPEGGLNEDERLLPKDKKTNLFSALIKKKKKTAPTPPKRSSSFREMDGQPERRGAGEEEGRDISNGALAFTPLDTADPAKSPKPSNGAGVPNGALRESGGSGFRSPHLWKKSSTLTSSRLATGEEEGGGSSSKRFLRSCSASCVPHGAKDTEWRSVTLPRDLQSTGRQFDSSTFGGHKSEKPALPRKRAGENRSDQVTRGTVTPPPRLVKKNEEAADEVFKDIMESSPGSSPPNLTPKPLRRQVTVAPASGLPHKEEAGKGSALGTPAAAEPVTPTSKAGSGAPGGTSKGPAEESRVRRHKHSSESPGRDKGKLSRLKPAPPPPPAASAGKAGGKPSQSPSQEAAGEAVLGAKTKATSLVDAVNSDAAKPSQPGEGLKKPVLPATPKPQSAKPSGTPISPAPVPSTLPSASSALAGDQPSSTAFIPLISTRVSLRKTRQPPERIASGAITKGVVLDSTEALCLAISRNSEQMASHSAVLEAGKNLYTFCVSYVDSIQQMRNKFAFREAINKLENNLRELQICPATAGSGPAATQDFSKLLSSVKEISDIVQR

K562 [4] = experiment: Inhibition of STAT5 phosphorylation at Y694 residue in human K562 cells after 5 hrs by Western blotting; format: cell-based
Outline: (§1)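 K562 cells were treated for 5 h across a dose range, then harvested. Immunoblots probed phospho-STAT5 (Y694), total STAT5 and cleaved PARP-1.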

JAK2/JAK1 (Homo sapiens) = JAK2/JAK1 (Homo sapiens) (UniProt P23458+O60674); experiment: Inhibition of JAK1/2 (unknown origin); format: protein-complex assay
MV4-11 = experiment: Cytotoxicity against human MV4-11 cells assessed as reduction in cell viability after 72 hrs by CellTiter-Blue assay; conditions: MV4-11, 72 h
K562 [5] = experiment: Inhibition of STAT5 phosphorylation at Y694 residue in human K562 cells at 10 uM after 5 hrs by Western blotting; format: cell-based; outline: as §1
[6] = Cytotoxicity against human CD34-positive umbilical cord cells assessed as reduction in cell viability at 10 uM after 72 hrs by CellTiter-Blue assay; format: cell-based
Outline: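 Healthy human CD34+ umbilical cord cells received a single 10 μM dose, with MV4;11 cells run alongside. Cell viability was then measured.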

[7] = molecular target: Receptor-type tyrosine-protein kinase FLT3 (Homo sapiens) (UniProt P36888); experiment: Inhibition of FLT3 (unknown origin)
Chain of Receptor-type tyrosine-protein kinase FLT3 (Homo sapiens) (P36888 whole entry): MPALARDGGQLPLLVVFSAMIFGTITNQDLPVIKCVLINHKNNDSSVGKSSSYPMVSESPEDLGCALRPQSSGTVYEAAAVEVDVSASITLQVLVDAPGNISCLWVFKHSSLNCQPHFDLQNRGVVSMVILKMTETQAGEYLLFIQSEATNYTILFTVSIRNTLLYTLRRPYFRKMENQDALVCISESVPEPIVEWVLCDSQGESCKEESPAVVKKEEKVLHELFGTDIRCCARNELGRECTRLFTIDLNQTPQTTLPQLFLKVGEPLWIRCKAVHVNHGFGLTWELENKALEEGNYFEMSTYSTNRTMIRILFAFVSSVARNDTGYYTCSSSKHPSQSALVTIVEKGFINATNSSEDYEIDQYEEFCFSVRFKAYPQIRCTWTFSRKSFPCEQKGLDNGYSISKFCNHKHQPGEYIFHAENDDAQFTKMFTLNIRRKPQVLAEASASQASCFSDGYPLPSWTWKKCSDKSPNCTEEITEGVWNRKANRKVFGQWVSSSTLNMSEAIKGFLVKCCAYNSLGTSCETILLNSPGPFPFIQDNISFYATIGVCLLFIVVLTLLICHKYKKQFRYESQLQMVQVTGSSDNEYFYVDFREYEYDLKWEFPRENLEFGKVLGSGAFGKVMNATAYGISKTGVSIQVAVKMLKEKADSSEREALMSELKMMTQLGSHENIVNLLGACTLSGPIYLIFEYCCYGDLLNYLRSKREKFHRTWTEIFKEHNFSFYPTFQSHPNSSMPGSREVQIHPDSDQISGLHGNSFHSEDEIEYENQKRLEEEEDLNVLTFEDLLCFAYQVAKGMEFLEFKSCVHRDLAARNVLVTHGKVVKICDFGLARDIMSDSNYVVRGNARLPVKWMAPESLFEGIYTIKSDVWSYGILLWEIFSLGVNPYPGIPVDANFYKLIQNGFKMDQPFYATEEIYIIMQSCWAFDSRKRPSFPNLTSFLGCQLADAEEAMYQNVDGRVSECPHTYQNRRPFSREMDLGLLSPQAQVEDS

MDA-MB-231 [8] = experiment: Effect on total STAT5 level in human MDA-MB-231 cells at 15 uM after 5 hrs by Western blotting; format: functional, cell-based
Outline: (§2)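 MDA-MB-231 breast cancer cells carry high pSTAT3 and negligible pSTAT5. They were treated up to 20 μM and immunoblotted for pSTAT3, total STAT3 and total STAT5.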

K562 [9] = experiment: Effect on total STAT5 level in human K562 cells at 15 uM after 5 hrs by Western blotting; format: functional, cell-based; outline: as §1
K562 [10] = experiment: Inhibition of STAT5 phosphorylation at Y694 residue in human K562 cells assessed as decreases in MCL-1 expression at 15 uM after 24 hrs by Western blotting; format: cell-based
Outline: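 K562 cells were exposed to 15 μM for 24 h. Lysates were immunoblotted for cleaved PARP-1, cleaved caspase-3 and MCL-1.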

MDA-MB-231 [11] = experiment: Effect on total STAT3 level in human MDA-MB-231 cells at 15 uM after 5 hrs by Western blotting; format: functional, cell-based; outline: as §2
K562 [12] = experiment: Inhibition of STAT5 phosphorylation at Y694 residue in human K562 cells assessed as decreases in MYC expression after 5 hrs by Western blotting; format: cell-based
Outline: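 K562 cells were dosed for 5 h at the same concentrations used for pSTAT5 inhibition. MYC protein was followed by immunoblot.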

[13] = molecular target: T1, Signal transducer and activator of transcription 5B; experiment: Binding affinity to full-length His-tagged STAT5B (unknown origin) by surface plasmon resonance assay
[14] = molecular target: Signal transducer and activator of transcription 3 (Homo sapiens) (UniProt P40763); conditions: MDA-MB-231, 15 uM
Chain of Signal transducer and activator of transcription 3 (Homo sapiens) (P40763 whole entry): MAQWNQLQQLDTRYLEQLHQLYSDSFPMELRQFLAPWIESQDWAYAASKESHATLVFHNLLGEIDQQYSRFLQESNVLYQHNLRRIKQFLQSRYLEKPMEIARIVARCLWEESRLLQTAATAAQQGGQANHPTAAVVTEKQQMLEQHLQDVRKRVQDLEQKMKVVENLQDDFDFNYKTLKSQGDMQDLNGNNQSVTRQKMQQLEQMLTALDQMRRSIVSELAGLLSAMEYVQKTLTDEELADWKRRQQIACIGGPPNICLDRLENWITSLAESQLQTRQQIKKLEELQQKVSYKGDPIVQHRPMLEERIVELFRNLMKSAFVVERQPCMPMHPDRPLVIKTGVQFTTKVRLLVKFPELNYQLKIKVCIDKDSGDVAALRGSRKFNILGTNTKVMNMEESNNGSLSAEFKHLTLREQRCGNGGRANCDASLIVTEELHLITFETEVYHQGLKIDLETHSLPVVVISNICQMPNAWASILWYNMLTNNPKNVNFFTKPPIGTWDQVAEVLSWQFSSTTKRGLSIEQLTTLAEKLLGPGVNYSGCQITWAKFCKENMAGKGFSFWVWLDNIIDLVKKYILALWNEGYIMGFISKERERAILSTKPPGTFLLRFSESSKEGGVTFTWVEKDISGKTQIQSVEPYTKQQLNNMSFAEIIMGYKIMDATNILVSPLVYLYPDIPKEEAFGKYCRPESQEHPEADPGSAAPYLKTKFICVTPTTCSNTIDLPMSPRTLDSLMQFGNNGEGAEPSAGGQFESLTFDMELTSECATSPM

SMILES | Ki [1] [µM] | also measured
Cc1cc(C)c(S(=O)(=O)N(C)CC(=O)N(Cc2nccn2C)c2ccc(C(=O)O)c(O)c2)c(C)c1 | > 60 | 
Cc1cc(C)c(S(=O)(=O)N(C)CC(=O)N(Cc2ccccc2)c2ccc(C(=O)O)c(O)c2)c(C)c1 | > 60 | 
CN(CC(=O)N(Cc1cc(C(C)(C)C)cc(C(C)(C)C)c1)c1ccc(C(=O)O)c(O)c1)S(=O)(=O)c1c(F)c(F)c(F)c(F)c1F | 11.5 | IC50 (K562 [2]): 3 µM
CN(CC(=O)N(Cc1cccs1)c1ccc(C(=O)O)c(O)c1)S(=O)(=O)c1c(F)c(F)c(F)c(F)c1F | > 60 | 
O=C(O)c1ccc(N(Cc2ccc3ccccc3c2)C(=O)CN(Cc2ccc(Cl)cc2)S(=O)(=O)c2c(F)c(F)c(F)c(F)c2F)cc1O |  | IC50 (K562 [2]): 3 µM
Cc1cc(C)c(S(=O)(=O)N(C)CC(=O)N(Cc2cc(C(C)(C)C)cc(C(C)(C)C)c2)c2ccc(C(=O)O)c(O)c2)c(C)c1 | 4.77 | IC50 (K562 [2]): 3 µM
Cc1cc(C)c(S(=O)(=O)N(C)CC(=O)N(CC23CCC(CC2)C3)c2ccc(C(=O)O)c(O)c2)c(C)c1 | > 60 | 
Cc1cc(C)c(S(=O)(=O)N(CC(=O)N(Cc2ccc3ccccc3c2)c2ccc(C(=O)O)c(O)c2)Cc2ccc(Cl)cc2)c(C)c1 |  | IC50 (K562 [2]): 3 µM
CC(C)(C)c1cc(CN(C(=O)CN(Cc2ccc(Cl)cc2)S(=O)(=O)c2c(F)c(F)c(F)c(F)c2F)c2ccc(C(=O)O)c(O)c2)cc(C(C)(C)C)c1 |  | inhibition [3]: inactive; inhibition (K562 [4]): Dose-dependent effect; inhibition (JAK2/JAK1 (Homo sapiens)): inactive; IC50 (MV4-11): 3.5 µM; inhibition (K562 [5]): Active; Activity [6]: Non-toxic; inhibition [7]: inactive; Activity (MDA-MB-231 [8]): inactive; Activity (K562 [9]): inactive; inhibition (K562 [10]): Active; Activity (MDA-MB-231 [11]): inactive; inhibition (K562 [12]): Dose-dependent effect; Kd [13]: 0.042 µM; inhibition [14]: inactive; IC50 (K562 [2]): 3 µM
CN(CC(=O)N(CC1CCCO1)c1ccc(C(=O)O)c(O)c1)S(=O)(=O)c1c(F)c(F)c(F)c(F)c1F (stereo unspecified) | > 60 | 
Cc1cc(C)c(S(=O)(=O)N(C)CC(=O)N(Cc2ccc3ccccc3c2)c2ccc(C(=O)O)c(O)c2)c(C)c1 | 6.62 | IC50 (K562 [2]): 3 µM
CN(CC(=O)N(Cc1ccc2ccccc2c1)c1ccc(C(=O)O)c(O)c1)S(=O)(=O)c1c(F)c(F)c(F)c(F)c1F | 12.4 | IC50 (K562 [2]): 3 µM
Cc1cc(C)c(S(=O)(=O)N(C)CC(=O)N(Cc2ccc(F)cc2)c2ccc(C(=O)O)c(O)c2)c(C)c1 | > 60 | 
Cc1cc(C)c(S(=O)(=O)N(CC(=O)N(Cc2cc(C(C)(C)C)cc(C(C)(C)C)c2)c2ccc(C(=O)O)c(O)c2)Cc2ccc(Cl)cc2)c(C)c1 |  | IC50 (K562 [2]): 3 µM

Now from value to compound, other results behind:

Ki [1] [µM] | SMILES | also measured
> 60 | Cc1cc(C)c(S(=O)(=O)N(C)CC(=O)N(CC2CCCO2)c2ccc(C(=O)O)c(O)c2)c(C)c1 (stereo unspecified) | 
> 60 | CN(CC(=O)N(Cc1nccn1C)c1ccc(C(=O)O)c(O)c1)S(=O)(=O)c1c(F)c(F)c(F)c(F)c1F | 
> 60 | CN(CC(=O)N(Cc1ccc(F)cc1)c1ccc(C(=O)O)c(O)c1)S(=O)(=O)c1c(F)c(F)c(F)c(F)c1F | 
> 60 | Cc1ccc(CN(C(=O)CN(C)S(=O)(=O)c2c(F)c(F)c(F)c(F)c2F)c2ccc(C(=O)O)c(O)c2)cc1 | 
> 60 | Cc1cc(C)c(S(=O)(=O)N(C)CC(=O)N(Cc2cccs2)c2ccc(C(=O)O)c(O)c2)c(C)c1 | 
> 60 | CN(CC(=O)N(CC1CC1)c1ccc(C(=O)O)c(O)c1)S(=O)(=O)c1c(F)c(F)c(F)c(F)c1F | 
> 60 | Cc1cc(C)c(S(=O)(=O)N(C)CC(=O)N(Cc2ccc(C(C)(C)C)cc2)c2ccc(C(=O)O)c(O)c2)c(C)c1 | 
> 60 | CN(CC(=O)N(Cc1ccc(C(C)(C)C)cc1)c1ccc(C(=O)O)c(O)c1)S(=O)(=O)c1c(F)c(F)c(F)c(F)c1F | 
> 60 | Cc1cc(C)c(S(=O)(=O)N(C)CC(=O)N(Cc2c(F)c(F)c(F)c(F)c2F)c2ccc(C(=O)O)c(O)c2)c(C)c1 | 
> 60 | CN(CC(=O)N(CC12CCC(CC1)C2)c1ccc(C(=O)O)c(O)c1)S(=O)(=O)c1c(F)c(F)c(F)c(F)c1F | 
> 60 | Cc1ccc(CN(C(=O)CN(C)S(=O)(=O)c2c(C)cc(C)cc2C)c2ccc(C(=O)O)c(O)c2)cc1 | 
> 60 | CN(CC(=O)N(Cc1c(F)c(F)c(F)c(F)c1F)c1ccc(C(=O)O)c(O)c1)S(=O)(=O)c1c(F)c(F)c(F)c(F)c1F | 
> 60 | CN(CC(=O)N(Cc1ccccc1)c1ccc(C(=O)O)c(O)c1)S(=O)(=O)c1c(F)c(F)c(F)c(F)c1F | 
> 60 | Cc1cc(C)c(S(=O)(=O)N(C)CC(=O)N(CC2CC2)c2ccc(C(=O)O)c(O)c2)c(C)c1 | 
